Experimental data of several laboratories.
Protocols differ between the studies behind these lines.
Target: Casein kinase I isoform gamma-1 (CSNK1G1, Homo sapiens, UniProt Q9HCP0)

SMILES | test | conditions | measurement | value
COc1ncccc1-c1cnn2ccc(N3CCN(C(=O)OC(C)C)CC3)nc12 | binding, competition with immobilised ligand | 1 µM | remaining binding | 77%
O=c1[nH]c2ccccc2n1C1CCN(Cc2ccc(-c3[nH]c4cc5ncnc5cc4nc3-c3ccccc3)cc2)CC1 | cell-free assay | 0.5 µM | remaining signal | 99.3%
Cn1cc(-c2cc(F)cc(N3CCn4c(cc5c4CCCC5)C3=O)c2CO)cc(Nc2ccc(N3CCN(C4COC4)CC3)cn2)c1=O | enzyme activity, inhibitor | 0.1 µM | inhibition | 1%
CC(C)(C)c1cc(C=C(C#N)C#N)cc(Br)c1O | enzyme activity, inhibitor | 0.5 µM | remaining activity | 106%
Cn1cc(-c2cccc(N3CCc4c(sc5c4CC(C)(C)C5)C3=O)c2CO)cc(Nc2ccncn2)c1=O | enzyme activity, inhibitor | 1 µM | inhibition | 5%
C#Cc1n[nH]c2c(-c3cn([C@@H](C)c4ccccc4)c(=O)[nH]c3=O)cc(F)cc12 | enzyme activity, inhibitor | 0.1 µM | inhibition | 6.6%
COc1cc(Nc2ncc(F)c(Nc3ccc4c(n3)NC(=O)C(C)(C)O4)n2)cc(OC)c1OC | binding, competition with immobilised ligand | 10 µM | inhibition | 0%
Cc1nn(C)cc1-c1nc2c(N3CCN(Cc4ccc(Cl)cc4)CC3)c(Cl)cnc2[nH]1 | binding, competition with immobilised ligand | 1 µM | remaining binding | 100%
Cn1cncc1[C@@](O)(COc1ccc(C#N)cc1-c1ccc(OC(F)(F)F)cc1)c1ccc(C#N)cc1 | cell-free assay, competition with immobilised ligand | 1 µM | remaining binding | 91%
C#Cc1n[nH]c2c(-c3cn(C(C)c4ccccn4)c(=O)[nH]c3=O)cc(F)cc12 (stereo not drawn) | enzyme activity, inhibitor | 1 µM | inhibition | 5.4%
Nc1ncc(-c2nc(N3CCOCC3)nc(N3CCOCC3)n2)c(C(F)F)n1 | binding, competition with immobilised ligand | 10 µM | remaining binding | 79%
N#CC1(c2ccccn2)CCN(Cc2cc(C(=O)O)c(=O)n3ccccc23)CC1 | cell-free assay, competition with immobilised ligand | 1 µM | remaining binding | 100%
